This is an account of results in ChEMBL document CHEMBL4308914, “Discovery of potent, low-absorbable sodium-dependent glucose cotransporter 1 (SGLT1) inhibitor SGL5213 for type 2 diabetes treatment” (Bioorg Med Chem, 2019).

Series [1] in a line: Drug excretion in bile duct cannulated Sprague-Dawley rat urine at 2 mg/kg, iv administered as single dose after 24 hrs by LCMS analysis. Type of series: ADME, organism-based. To be noted: read-out: Drug excretion. In a few lines:
(§1)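 Bile duct-cannulated SD rats given single i.v. dose in saline; urine and bile collected over 24 h. Unchanged drug quantified by LC-MS/MS and expressed as cumulative % of dose; mean ± SD of three animals.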

The nature of series [2]: Drug uptake in Sprague-Dawley rat kidney at 0.3 mg/kg, iv administered as single dose after 2 hrs by LCMS analysis. Type of series: ADME, organism-based. To be noted: read-out: Drug uptake. The method, boiled down:
(§2)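 Fasted male SD rats given single i.v. dose in saline; animals euthanized at 2, 24 and 72 h, kidneys homogenized in purified water and unchanged drug measured by LC-MS/MS (ng/g tissue). Mean ± SD of three animals; 72 h level also expressed relative to 2 h value.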

Series [3] is described as follows: Drug uptake in Sprague-Dawley rat kidney at 0.3 mg/kg, iv administered as single dose after 24 hrs by LCMS analysis. Type of series: ADME, organism-based. To be noted: read-out: Drug uptake. In a few lines: as §2
A short description of series [4]: Drug uptake in Sprague-Dawley rat kidney assessed as unchanged drug level at 0.3 mg/kg, iv administered as single dose after 72 hrs by LCMS analysis relative to control. The class given is ADME, organism-based. The conditions noted are these: in vivo. The method, boiled down:
as §2

Series [5] can be described thus: Drug excretion in bile duct cannulated Sprague-Dawley rat bile at 2 mg/kg, iv administered as single dose after 24 hrs by LCMS analysis. The class given is ADME, organism-based. The conditions noted are these: read-out: Drug excretion. The method, boiled down: as §1
Series [6] in a line: Drug uptake in Sprague-Dawley rat kidney at 0.3 mg/kg, iv administered as single dose after 72 hrs by LCMS analysis. The conditions noted are these: read-out: Drug uptake. Type of series: ADME, organism-based. The method, boiled down:
as §2

In series [7] the target is T1, Sodium/glucose cotransporter 2 (Homo sapiens, UniProt P31639).
T1 sequence (P31639 whole entry): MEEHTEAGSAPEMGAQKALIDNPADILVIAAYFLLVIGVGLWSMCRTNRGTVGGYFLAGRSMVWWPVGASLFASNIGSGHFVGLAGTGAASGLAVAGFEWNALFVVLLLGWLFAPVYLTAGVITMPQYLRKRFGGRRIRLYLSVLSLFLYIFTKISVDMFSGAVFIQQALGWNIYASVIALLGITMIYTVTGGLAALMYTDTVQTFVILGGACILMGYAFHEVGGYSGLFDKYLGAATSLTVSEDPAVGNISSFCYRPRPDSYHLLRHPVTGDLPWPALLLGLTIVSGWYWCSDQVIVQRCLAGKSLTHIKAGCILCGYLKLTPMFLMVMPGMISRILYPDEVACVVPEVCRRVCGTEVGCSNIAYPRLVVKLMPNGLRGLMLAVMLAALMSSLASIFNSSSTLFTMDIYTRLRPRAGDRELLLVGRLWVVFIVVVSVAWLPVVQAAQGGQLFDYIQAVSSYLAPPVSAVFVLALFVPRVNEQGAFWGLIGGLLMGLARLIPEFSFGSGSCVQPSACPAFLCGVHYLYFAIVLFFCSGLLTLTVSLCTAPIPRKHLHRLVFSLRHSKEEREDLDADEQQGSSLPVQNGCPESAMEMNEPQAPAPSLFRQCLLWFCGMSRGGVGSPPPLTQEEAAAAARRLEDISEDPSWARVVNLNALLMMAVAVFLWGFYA
Put plainly: Inhibition of human SGLT2 expressed in CHOK1 cells assessed as reduction in sodium-dependent glucose uptake after 1 hr in presence of [14C]-methyl-alpha -D-glucopyranoside by microbeta counting method. The class given is cell-based. In a few lines: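 Human SGLT2 stably expressed in CHO-K1 cells; 20 min Na-free choline pretreatment, then Na+ uptake buffer pH 7.4 with 1 mM methyl-α-D-glucopyranoside containing [14C] label plus compound, 1 h at 37 °C. Washed, NaOH lysis, scintillation counting; Na-free buffer for background. IC50 from six concentrations relative to uninhibited uptake; mean of at least two experiments.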

For series [8], the target named is T2, Sodium/glucose cotransporter 1 (Homo sapiens, UniProt P13866).
T2 sequence (P13866 whole entry): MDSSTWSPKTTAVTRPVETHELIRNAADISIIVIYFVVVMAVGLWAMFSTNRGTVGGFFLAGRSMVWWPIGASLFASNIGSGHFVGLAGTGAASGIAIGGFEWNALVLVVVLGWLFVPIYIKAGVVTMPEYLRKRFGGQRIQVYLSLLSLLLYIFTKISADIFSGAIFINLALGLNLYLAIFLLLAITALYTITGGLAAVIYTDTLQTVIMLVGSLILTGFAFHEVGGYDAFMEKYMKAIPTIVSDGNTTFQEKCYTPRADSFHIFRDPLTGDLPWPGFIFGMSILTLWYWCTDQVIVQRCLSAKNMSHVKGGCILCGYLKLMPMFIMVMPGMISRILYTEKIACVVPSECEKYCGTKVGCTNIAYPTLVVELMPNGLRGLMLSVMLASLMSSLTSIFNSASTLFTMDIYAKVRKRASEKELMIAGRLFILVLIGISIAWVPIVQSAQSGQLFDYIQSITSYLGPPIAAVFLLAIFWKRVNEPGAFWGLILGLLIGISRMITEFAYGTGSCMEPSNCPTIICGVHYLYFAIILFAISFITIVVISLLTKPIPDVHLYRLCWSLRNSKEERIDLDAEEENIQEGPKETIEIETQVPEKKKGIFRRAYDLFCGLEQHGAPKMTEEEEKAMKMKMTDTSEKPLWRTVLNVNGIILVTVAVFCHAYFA
In words: Inhibition of human SGLT1 expressed in CHOK1 cells assessed as reduction in sodium-dependent glucose uptake after 30 mins in presence of [14C]-methyl-alpha -D-glucopyranoside by microbeta counting method. Type of series: cell-based. The method, boiled down:
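CHO-K1 cells stably expressing human SGLT1, preincubated 20 min in Na-free choline buffer (pH 7.4). Uptake buffer (140 mM NaCl, HEPES/Tris pH 7.4) with 0.1 mM methyl-α-D-glucopyranoside plus [14C] tracer and test compound, 30 min at 37 °C. Cells washed, lysed in NaOH, radioactivity counted. Choline-for-Na buffer as background. Six concentrations; IC50 vs untreated control; mean of at least two experiments.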

The nature of series [9]: Permeability of the compound at pH 7.4 by PAMPA assay. Type of series: ADME. The conditions noted are these: read-out: permeability. The method, boiled down:
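PAMPA at pH 7.4: filter coated with GIT-0 lipid; donor compartment holds compound in universal buffer at 25 μM or 5 μM; permeability reported as ×10⁻⁶ cm/s.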

As to `Cc1cc(O)c([C@@H]2O[C@H](CO)[C@@H](O)[C@H](O)[C@H]2O)cc1Cc1ccc(CCNC(=O)NC(CO)(CO)CO)cc1`, the values for the dose excreted at 24 h in series [1] and in series [5] were 36.2% and 30.2%, respectively. Moreover, the concentration at 2 h in series [2] came out at 1900 ng/g. Moreover, in [3], the concentration at 24 h stood at 1110 ng/g. For the same compound, the Drug uptake in [4] turned out to be 42%. Besides, the concentration at 72 h in [6] was 803 ng/g.

`COc1cc(C(C)C)c(Cc2ccc(/C=C/C(C)(C)C(=O)NC(C)(C)C(=O)N3CCN(C)CC3)cc2C)cc1[C@@H]1O[C@H](CO)[C@@H](O)[C@H](O)[C@H]1O`: the IC50 in series [7] was found to be 281 nM; in [8], 55 nM.

With `Cc1cc(/C=C/C(C)(C)C(=O)NC(C)(C)CO)ccc1Cc1cc([C@@H]2O[C@H](CO)[C@@H](O)[C@H](O)[C@H]2O)c(O)cc1C(C)C`, the IC50 came to 69 nM in [7] and 55 nM in [8]. For the same compound, in series [9], the Papp was found to be 0.5 ×10⁻⁶ cm/s.

For the compound `Cc1cc(C)c([C@@H]2O[C@H](CO)[C@@H](O)[C@H](O)[C@H]2O)cc1Cc1ccc(/C=C/C(C)(C)C(=O)NC(C)(C)CO)cc1F`, the IC50 in series [7] was determined as 17 nM; in series [8], 34 nM.

Regarding `COc1cc(/C=C/C(C)(C)C(=O)NC(C)(C)CO)ccc1Cc1cc([C@@H]2O[C@H](CO)[C@@H](O)[C@H](O)[C@H]2O)c(C)cc1C`, the figures for the IC50 in series [7] and in [8] were 798 nM and 1170 nM, respectively.

Consider `Cc1cc(C)c([C@@H]2O[C@H](CO)[C@@H](O)[C@H](O)[C@H]2O)cc1Cc1ccc(/C=C/C(C)(C)C(=O)NC(C)(C)CO)cc1`, for which the IC50 in series [7] was 10 nM; in series [8], 22 nM.

For `Cc1cc(C)c([C@@H]2O[C@H](CO)[C@@H](O)[C@H](O)[C@H]2O)cc1Cc1ccc(/C=C/C(C)(C)C(=O)NC(C)(C)CO)cc1C(C)C`, the figures for the IC50 in series [7] and in series [8] were 2130 nM and 12500 nM, respectively.

Consider `CC(C)c1cc(O)c([C@@H]2O[C@H](CO)[C@@H](O)[C@H](O)[C@H]2O)cc1Cc1ccc(/C=C/C(C)(C)C(=O)NC(C)(C)CO)cc1`, for which the IC50 in series [7] came to 19 nM; in [8], 23 nM.
